Laboratory results taken from paper PMC10825487 (Heliyon, 2024).

Target: DENV2 NS2B-NS3 protease (Dengue virus type 2, UniProt P29990)
Test: DENV2 NS2B-NS3 protease inhibition assay
Type: biochemical
Details: for fold decrease of inhibitory activity: based on IC50, compared to 3e; for IC50: IC50 (Table 3), in vitro inhibition of DENV2 NS2B-NS3 protease, two decimals
In short: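 Recombinant DENV-2 NS2B-NS3 protease (pQE-30, E. coli XL1-Blue MRF', IPTG-induced, Ni-NTA-purified) at 3.5 µM in 200 mM Tris-HCl pH 8.5. Preincubated with test compound (700 µM screen; 5.5–700.0 µM for IC50) for 10 min at 37 °C. Then 150 µM Boc-Gly-Arg-Arg-MCA added, 1 h at 37 °C. AMC read at ex 365/em 410 nm. % inhibition relative to enzyme+substrate control, buffer blank subtracted. n = 3; IC50 by nonlinear regression.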

Sequence of DENV2 NS2B-NS3 protease (P29990 1346-1475): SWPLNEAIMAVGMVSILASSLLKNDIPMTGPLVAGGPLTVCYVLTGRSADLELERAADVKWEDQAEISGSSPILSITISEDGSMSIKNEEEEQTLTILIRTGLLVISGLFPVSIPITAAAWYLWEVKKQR
Sequence of DENV2 NS2B-NS3 protease (P29990 1476-1653): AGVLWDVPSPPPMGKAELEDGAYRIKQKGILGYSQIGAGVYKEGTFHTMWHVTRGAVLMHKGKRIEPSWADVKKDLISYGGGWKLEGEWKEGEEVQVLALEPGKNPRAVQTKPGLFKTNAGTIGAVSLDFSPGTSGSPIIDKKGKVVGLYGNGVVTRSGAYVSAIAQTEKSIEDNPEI

For `COc1ccc(-c2nc3cc4nc5ccccc5nc4cc3[nH]2)cc1[N+](=O)[O-]` [Compound 3a, 2-(4-methoxy-3-nitrophenyl)-1H-imidazo [4,5-b]phenazine], the inhibition at 700 µM was 83.5 ± 1.96% and the “fold decrease of inhibitory activity” value was 1 fold.

Work on `Oc1ccccc1-c1nc2cc3nc4ccccc4nc3cc2[nH]1` [Compound 3b, 2-(2-hydroxyphenyl)-1H-imidazo [4,5-b]phenazine] yielded an inhibition at 700 µM of 46.6 ± 1.68%.

Compound `COc1ccc(-c2nc3cc4nc5ccccc5nc4cc3[nH]2)cc1OC` [Compound 3c, 2-(3,4-dimethoxyphenyl)-1H-imidazo [4,5-b]phenazine] has an inhibition at 700 µM of 55.31 ± 0.39%.

With `COc1cc([N+](=O)[O-])ccc1-c1nc2cc3nc4ccccc4nc3cc2[nH]1` [Compound 3d, 2-(2-methoxy-4-nitrophenyl)-1H-imidazo [4,5-b]phenazine] the inhibition at 700 µM was 83.9 ± 1.67% and the “fold decrease of inhibitory activity” value was 1.4 fold.

`O=[N+]([O-])c1ccc(-c2nc3cc4nc5ccccc5nc4cc3[nH]2)cc1O` [Compound 3e, 2-(3-hydroxy-4-nitrophenyl)-1H-imidazo [4,5-b]phenazine] showed an inhibition at 700 µM of 95.5 ± 1.75% and an IC50 of 54.8 µM.

`Oc1c(Br)cccc1-c1nc2cc3nc4ccccc4nc3cc2[nH]1` [Compound 3f, 2-(3-bromo-2-hydroxyphenyl)-1H-imidazo [4,5-b]phenazine] was tested, and the inhibition at 700 µM was 70.8 ± 1.46%.

With `COc1cc(-c2nc3cc4nc5ccccc5nc4cc3[nH]2)cc(OC)c1OC` [Compound 3g, 2-(3,4,5-trimethoxyphenyl)-1H-imidazo [4,5-b]phenazine] the inhibition at 700 µM was 53.3 ± 2.76%.

Compound `Oc1ccc(-c2nc3cc4nc5ccccc5nc4cc3[nH]2)c(O)c1` [Compound 3h, 2-(2,4-dihydroxyphenyl)-1H-imidazo [4,5-b]phenazine] has an inhibition at 700 µM of 84.7 ± 1.26%.

In the case of `CC(C)c1ccc(-c2nc3cc4nc5ccccc5nc4cc3[nH]2)cc1` [Compound 3i, 2-(4-isopropylphenyl)-1H-imidazo [4,5-b]phenazine], the inhibition at 700 µM is reported as 75.68 ± 0.26%.

`Oc1ccc(-c2nc3cc4nc5ccccc5nc4cc3[nH]2)cc1` [Compound 3j, 2-(4-hydroxyphenyl)-1H-imidazo [4,5-b]phenazine] was tested, and the inhibition at 700 µM was 60.3 ± 2.27% and the “fold decrease of inhibitory activity” value was 3 fold.

`FC(F)(F)Oc1ccc(-c2nc3cc4nc5ccccc5nc4cc3[nH]2)cc1` [Compound 3k, 2-(4-(trifluoromethoxy)phenyl)-1H-imidazo [4,5-b]phenazine] was tested, and the inhibition at 700 µM was 63.3 ± 2.8% and the IC50 was 71.9 µM.

`Fc1ccccc1-c1nc2cc3nc4ccccc4nc3cc2[nH]1` [Compound 3l, 2-(2-fluorophenyl)-1H-imidazo [4,5-b]phenazine] was tested, and the inhibition at 700 µM was 78.23 ± 0.03%.

`Fc1ccc(-c2nc3cc4nc5ccccc5nc4cc3[nH]2)cc1` [Compound 3m, 2-(4-fluorophenyl)-1H-imidazo [4,5-b]phenazine] was tested, and the inhibition at 700 µM was 84.8 ± 0.89% and the “fold decrease of inhibition” value (based on IC50, compared to 3k) was 2.2 fold.

`O=c1c(O)c(-c2ccc(O)c(O)c2)oc2cc(O)cc(O)c12` [Quercetin, reference compound] gave an inhibition at 700 µM of 90.27 ± 0.49% and an IC50 of 105 µM.
